PfM18AAP inh-1 = PfM18AAP inhibitors, malaria aminopeptidase, primary screen, biochemical, QFRET, recombinant enzyme. M18 aspartyl aminopeptidase (Plasmodium falciparum 3D7). H-Glu-NHMec fluorogenic cleavage. inhibition, % at 7.35 µM. hit rate 1.2% among 290,000. AID 1822, 2009;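 active means inhibition above the campaign mean inhibition over all tested compounds plus 3 SD, cut at about 28% in these data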;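 further: 0% = plate median of test compound wells and 100% = 2 mM ZnCl2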
IMP-1 inhibitor = IMP-1 metallo-beta-lactamase inhibitors, primary screen, biochemical, epi-absorbance readout, Pseudomonas aeruginosa enzyme; metallo-beta-lactamase IMP-1 (Pseudomonas aeruginosa); hit rate 0.45% among 290,000; AID 1556, 2009; purified IMP-1, nitrocefin hydrolysis, epi-absorbance fluorescence; inhibition, % at 5.6 µM;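 active means inhibition above the mean plus 3 SD of all compounds in the same screening run, cut at about 4.5% in these data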;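 further: 0% = IMP-1 with DMSO and 100% = DMSO wells lacking enzyme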
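Assay system: purified IMP-1; Quantity: IMP-1 0.2 nM before substrate addition; Medium: HEPES buffer pH 7.1 with ZnSO4 and Brij 35; Incubation: 15 min enzyme–compound preincubation, then 25 min nitrocefin reaction, 25 °C; Signal: fluorescence quenching readout, ex 480/em 530 nm; Controls: DMSO with and without IMP-1; Repeats: singlicate testing.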
CTSL1 counter-1 = Fasciola hepatica cathepsin L1 inhibitors, primary screen, counter-screen for PFM18AAP inhibitor project, biochemical, QFRET, fluorogenic peptide substrate; recombinant F. hepatica cathepsin L1, Z-Leu-Arg-MCA fluorescence; inhibition, % at 5.96 µM; hit rate 0.49% among 300,000; AID 1906, 2009;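 active means inhibition above the mean of all tested compounds plus 3 SD, set per screening campaign, cut at about 17% in these data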;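 further: 0% = plate median of test compound wells and 100% = 1 µM Z-Phe-Ala-diazomethylketone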
VIM-2 inh = VIM-2 metallo-beta-lactamase inhibitors, primary screen, biochemical, epi-absorbance readout, Pseudomonas aeruginosa enzyme. purified VIM-2, nitrocefin hydrolysis, epi-absorbance fluorescence. inhibition, % at 5.6 µM. AID 1527, 2009. hit rate 0.89% among 290,000;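 active means inhibition above the mean of all tested compounds plus 3 SD, cutoff set per screening run, cut at about 7.5% in these data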;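 further: red hydrolysis product quenches plate fluorescence so inhibitors raise well fluorescence; 0% = enzyme with DMSO and 100% = DMSO without enzyme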
PfM18AAP inh-2 = PfM18AAP inhibitors, malaria aminopeptidase, confirmation, biochemical, QFRET, recombinant enzyme, triplicate | shares compounds with PfM18AAP inh-1 | H-Glu-NHMec fluorogenic cleavage | inhibition, % at 7.35 µM | hit rate 28% among 2,400;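 active means mean inhibition over replicate wells above the hit cutoff set for the earlier primary screen, cut at about 29% in these data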;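 further: 0% = median of test compound wells and 100% = 2 mM ZnCl2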
CTSL1 counter-2 = cathepsin L1 inhibitors, retest, confirmation, counter-screen for PFM18AAP inhibitor project, biochemical, QFRET, triplicate. purified cathepsin L1, Z-Leu-Arg-MCA fluorescence. 2,400 tested, under 10 active. shares compounds with PfM18AAP inh-1. AID 2178, 2009. inhibition, % at 5.96 µM;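 active means average inhibition across replicates above the hit cutoff set in the earlier primary screen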;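 further: 0% = median of test compound wells and 100% = Z-Phe-Ala-diazomethylketone 1 µM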
Target sequence (P07711 whole entry, looked up): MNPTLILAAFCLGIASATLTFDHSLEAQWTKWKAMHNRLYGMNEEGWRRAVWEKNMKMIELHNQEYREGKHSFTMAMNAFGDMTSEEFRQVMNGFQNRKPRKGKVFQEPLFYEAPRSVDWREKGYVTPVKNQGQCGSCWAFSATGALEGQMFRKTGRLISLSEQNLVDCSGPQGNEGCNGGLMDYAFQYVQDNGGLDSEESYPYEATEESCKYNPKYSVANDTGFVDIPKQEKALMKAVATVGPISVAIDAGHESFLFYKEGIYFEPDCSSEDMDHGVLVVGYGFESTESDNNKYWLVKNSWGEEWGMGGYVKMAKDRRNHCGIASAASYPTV
* = called active by the depositor; nt = not tested or not shown. An excerpt weighted towards active compounds, which were near 2.7% of everything screened.

SMILES	PfM18AAP inh-1	IMP-1 inhibitor	CTSL1 counter-1	VIM-2 inh	PfM18AAP inh-2	CTSL1 counter-2
COc1cccc(-n2cc(-c3ccc(F)cc3)[nH]c2=S)c1	41*	-2	-3	-5	26	0
CCc1c(C)sc(NC(=O)c2cc(CC(C)C)on2)c1C#N	13	-4	3	1	nt	nt
Cc1cc(C)cc(OCC(=O)Nc2cccc(-c3nc4ncccc4o3)c2)c1	2	-1	5	-2	nt	nt
COc1ccc(O)c(/C=C2/SC(=S)N(Cc3ccccc3)C2=O)c1	42*	-5	3	-1	-4	4
CCOc1ccc(N(CC)S(=O)(=O)c2ccc3c(c2)n(C)c(=O)c(=O)n3C)cc1	-1	-2	0	3	nt	nt
Cc1oc2c(O)c(O)ccc2c(=O)c1-c1cnn(-c2ccccc2)c1	32*	-1	13	1	27	-2
Cc1ccc(N=C(NOC(=O)c2ccccc2)c2nonc2N)c(C)c1	6	0	-9	1	nt	nt
S=c1[nH]c(-c2ccccc2)cn1-c1ccccc1	46*	-1	-1	-4	35*	-2
CSc1nc(N)c(C(=O)Nc2ccc([N+](=O)[O-])cc2)s1	3	-1	1	-2	nt	nt
CN(CC(=O)Nn1cnnc1)S(=O)(=O)c1ccccc1	32*	-2	-2	2	20	-5
CC1Cc2cc(/C(O)=C3/C(=O)C(=O)N(CCN4CCOCC4)C3c3ccc([N+](=O)[O-])cc3)ccc2O1 (configuration not stated)	33*	-2	4	-3	-22	-10
N#CC1=C2SCN(c3ccc(F)cc3)CN2C(=O)CC1c1cccc(F)c1 (configuration not stated)	27	-2	9	-2	nt	nt
Cc1cccc2c1-c1sc(C(=O)Nc3nccs3)cc1CO2	11	-3	4	-1	nt	nt
O=c1ccc2cc(O)c(O)cc2o1	42*	-3	-1	-1	30*	2
COc1cc(/C=N/n2cc(-c3ccccc3)[nH]c2=S)cc(OC)c1O	62*	-3	2	-5	48*	2
Cc1oc(-c2ccc3c(c2)OCCO3)cc1C(=O)NCC(=O)O	11	-4	-3	-3	nt	nt
CC(C)n1c(SCC(=O)Nc2nncs2)nnc1-c1ccco1	74*	-6	0	-5	60*	-3
Oc1ccc(/C=N/n2c(COc3ccccc3)n[nH]c2=S)cc1O	53*	-3	-2	-3	20	-8
C/C(=N\Nc1nc2ccccc2[nH]1)c1ccc(N2CCOCC2)cc1	46*	-9	0	-8	-69	-5
NC(=O)C1(N2CCCCC2)CCN(C(=S)Nc2ccccc2)CC1	3	-3	4	-1	nt	nt
Oc1c(C(c2ccccc2)N2CCc3ccccc3C2)sc2ncnn12 (configuration not stated)	58*	-3	0	-3	18	2
Cc1ccn2c(C(=O)NNC(=O)Nc3ccc(Cl)cc3)c(C)nc2c1	64*	-2	nt	-4	48*	-4
CCc1ccc(NC(=O)Nn2cnnc2)cc1	55*	-4	2	-2	30*	-4
C/C(Cn1nc([N+](=O)[O-])cc1C)=N\NC(=O)c1ccc(O)cc1O	41*	0	-2	-2	4	6
COc1ccc(Cl)cc1N(CC(=O)NCC(C)C)S(=O)(=O)c1ccc(C)c([N+](=O)[O-])c1	0	-4	4	-3	nt	nt
SMILES	PfM18AAP inh-1	IMP-1 inhibitor	CTSL1 counter-1	VIM-2 inh	PfM18AAP inh-2	CTSL1 counter-2
CC(C)c1ccc(Nc2nc(Cl)nc(NCCO)n2)cc1	-4	-1	4	1	nt	nt
O=c1oc2ccccc2nc1/C=C(\O)c1ccccc1	21	-1	6	-2	nt	nt
Cc1ccc(NC(=S)Nn2cnnc2)cc1	77*	-2	-2	0	67*	0
CCOc1ccc(CCNC(=O)C2CCN(S(=O)(=O)N3CCC(C)CC3)CC2)cc1OCC	-3	-2	1	-3	nt	nt
COc1cc2c(cc1OC)C(c1ccc(-c3ccc(Cl)cc3Cl)o1)=NCC2	-3	0	1	3	nt	nt
O=C(N/N=C/c1coc2ccccc2c1=O)c1cc(O)cc(O)c1	39*	-1	nt	0	3	3
COc1ccc(C(=O)NCc2nnc(SCC(=O)Nc3nnc(C)s3)o2)cc1OC	47*	-2	-6	-3	-36	1
O=C(CNS(=O)(=O)c1ccccc1)OCC(=O)c1ccc(Br)cc1	-6	-1	-39	0	nt	nt
Nc1nncn1C(=O)CCCOc1ccccc1	35*	-3	-6	-2	50*	-3
COC(=O)c1sccc1NC(=O)C1C2C=CC(O2)C1C(=O)O (configuration not stated)	1	-2	6	-3	nt	nt
CN(C)c1cccc(NC(=O)Cc2ccc(F)cc2)c1	39*	-3	-7	-2	-10	1
COc1ccc(Br)cc1CN(C)CC(=O)Nc1c(Cl)cccc1Cl	-1	-4	1	-3	nt	nt
O=C(O)CCNc1cc2ccccc2cc1C(=O)O	35*	0	-2	2	-4	-3
Cc1ncc(CO)c(/C=N/NC(=O)c2cc(O)c(O)c(O)c2)c1O	58*	24*	nt	-1	36*	-4
CC(C)CCNC(=O)C(=O)NCC1OCCCN1S(=O)(=O)c1cccs1 (configuration not stated)	1	-2	-2	-1	nt	nt
Cc1sc(N)nc1C12CC3CC(CC(C3)C1)C2	6	-4	3	-2	nt	nt
COC(=O)Oc1ccc(/C=C/C(=O)OC(C)C)cc1OC(=O)OC	72*	-4	-2	-1	43*	-6
CCC1CCCCN1CCCNC(=O)c1ccc(N2CCOCC2)c(NS(=O)(=O)c2ccc(OC)cc2)c1 (configuration not stated)	-3	-2	-2	1	nt	nt
CSc1ncccc1C(=O)N1CCCC(Nc2ccc(C)c(C)c2)C1 (configuration not stated)	-3	-1	nt	0	nt	nt
Cc1ccc(C(=O)NC2CCCCC2)cc1S(=O)(=O)N1CCCC1	12	-2	3	-2	nt	nt

Screening data from PubChem.
